ChEMBL document CHEMBL3526049 (Drug Metab Dispos, 2012)

Columns and labels:
Rattus norvegicus [1] = assay: Drug metabolism in wild-type Sprague-Dawley rat assessed as metabolite to parent ratio treated with sulfasalazine at 20 mg/kg, po; type: ADME, organism-based; design: dose 20 mg/kg, route oral; conditions: in vivo
Summary of the method: (§1)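 Male Sprague-Dawley knockout or age/weight-matched wild-type rats with femoral artery and vein cannulas. Crossover design: day 0 i.v. bolus 5 mg/kg sulfasalazine in water at pH 9–10, then day 3 gavage 20 mg/kg in 0.5% carboxymethyl cellulose/PBS pH 7.4. Arterial plasma was sampled to 24 h. Sulfasalazine and sulfapyridine were measured by LC-MS/MS (1–5000 ng/ml). Parameters are noncompartmental; n = 4–8, mean ± S.D.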

Rattus norvegicus [2] = assay: Cmax in wild-type Sprague-Dawley rat treated with sulfasalazine at 20 mg/kg, po by LC-MS/MS analysis; type: ADME, organism-based; design: dose 20 mg/kg, route oral; conditions: in vivo; summary of the method: as §1
[3] = Half life in MRP2 knockout Sprague-Dawley rat treated with sulfasalazine at 20 mg/kg, po by LC-MS/MS analysis; type: ADME, organism-based; design: dose 20 mg/kg, route oral; conditions: in vivo
Summary of the method: (§2)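 Male Sprague-Dawley knockout rats or wild-type rats matched for age and weight, with femoral artery and vein cannulas. Crossover design: sulfasalazine 5 mg/kg iv bolus (water, pH 9–10) on day 0, then 20 mg/kg oral gavage (0.5% carboxymethyl cellulose in PBS, pH 7.4) on day 3. Arterial plasma collected 0–24 h. Sulfasalazine and sulfapyridine measured by LC-MS/MS; noncompartmental parameters; mean ± S.D., n = 4 to 8.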

[4] = Half life in wild-type Sprague-Dawley rat treated with sulfasalazine at 20 mg/kg, po by LC-MS/MS analysis; type: ADME, organism-based; design: dose 20 mg/kg, route oral; conditions: in vivo; summary of the method: as §2
[5] = Tmax in BCRP knockout Sprague-Dawley rat treated with sulfasalazine at 20 mg/kg, po by LC-MS/MS analysis; type: ADME, organism-based; design: dose 20 mg/kg, route oral; conditions: in vivo; summary of the method: as §2
Rattus norvegicus [6] = assay: Drug metabolism in MRP2 knockout Sprague-Dawley rat assessed as metabolite to parent ratio treated with sulfasalazine at 20 mg/kg, po; type: ADME, organism-based; design: dose 20 mg/kg, route oral; conditions: in vivo; summary of the method: as §1
Rattus norvegicus [7] = assay: Cmax in BCRP knockout Sprague-Dawley rat treated with sulfasalazine at 20 mg/kg, po by LC-MS/MS analysis; type: ADME, organism-based; design: dose 20 mg/kg, route oral; conditions: in vivo; summary of the method: as §1
[8] = Tmax in MRP2-deficient Wistar rat at 20 mg/kg, po by LC-MS/MS analysis; type: ADME, organism-based; design: dose 20 mg/kg, route oral; conditions: in vivo
Summary of the method: (§3)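 Male Wistar wild-type rats and Mrp2-deficient TR⁻ rats with femoral artery and vein cannulas. Sulfasalazine given as an iv bolus (5 mg/kg, water at pH 9–10) and by oral gavage, each followed by arterial plasma sampling over 24 h. Sulfasalazine and sulfapyridine measured by LC-MS/MS; noncompartmental parameters; mean ± S.D., n = 3.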

[9] = AUC (infinity) in MRP2-deficient Wistar rat at 20 mg/kg, po by LC-MS/MS analysis; type: ADME, organism-based; design: time infinity, dose 20 mg/kg, route oral; conditions: plasma
Summary of the method: (§4)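 Male Wistar wild-type or Mrp2-deficient TR⁻ rats with femoral artery and vein cannulas. Sulfasalazine was given as a 5 mg/kg i.v. bolus and as a 20 mg/kg oral dose. Arterial plasma was sampled to 24 h and analysed for parent and sulfapyridine by LC-MS/MS. Noncompartmental parameters; n = 3, mean ± S.D.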

Rattus norvegicus [10] = assay: AUC (infinity) in BCRP knockout Sprague-Dawley rat treated with sulfasalazine at 20 mg/kg, po by LC-MS/MS analysis; type: ADME, organism-based, Plasma; design: dose 20 mg/kg, route oral, time infinity; conditions: in vivo; summary of the method: as §1
[11] = Cmax in wild-type Wistar rat at 20 mg/kg, po by LC-MS/MS analysis; type: ADME, organism-based; design: dose 20 mg/kg, route oral; conditions: in vivo; summary of the method: as §4
Rattus norvegicus [12] = assay: Drug metabolism in wild-type Wistar rat assessed as metabolite to parent ratio treated with sulfasalazine at 20 mg/kg, po; type: ADME, organism-based; design: dose 20 mg/kg, route oral; conditions: in vivo; summary of the method: as §4
Rattus norvegicus [13] = assay: Cmax in MDR1A knockout Sprague-Dawley rat treated with sulfasalazine at 20 mg/kg, po by LC-MS/MS analysis; type: ADME, organism-based; design: dose 20 mg/kg, route oral; conditions: in vivo; summary of the method: as §1
Rattus norvegicus [14] = assay: Drug metabolism in MDR1A knockout Sprague-Dawley rat assessed as metabolite to parent ratio treated with sulfasalazine at 20 mg/kg, po; type: ADME, organism-based; design: dose 20 mg/kg, route oral; conditions: in vivo; summary of the method: as §1
[15] = Tmax in MDR1A knockout Sprague-Dawley rat treated with sulfasalazine at 20 mg/kg, po by LC-MS/MS analysis; type: ADME, organism-based; design: dose 20 mg/kg, route oral; conditions: in vivo; summary of the method: as §2
Rattus norvegicus [16] = assay: AUC (infinity) in MRP2 knockout Sprague-Dawley rat treated with sulfasalazine at 20 mg/kg, po by LC-MS/MS analysis; type: ADME, organism-based, Plasma; design: dose 20 mg/kg, route oral, time infinity; conditions: in vivo; summary of the method: as §1
[17] = Half life in MDR1A knockout Sprague-Dawley rat treated with sulfasalazine at 20 mg/kg, po by LC-MS/MS analysis; type: ADME, organism-based; design: dose 20 mg/kg, route oral; conditions: in vivo; summary of the method: as §2
[18] = Tmax in wild-type Sprague-Dawley rat treated with sulfasalazine at 20 mg/kg, po by LC-MS/MS analysis; type: ADME, organism-based; design: dose 20 mg/kg, route oral; conditions: in vivo; summary of the method: as §2
[19] = Half life in BCRP knockout Sprague-Dawley rat treated with sulfasalazine at 20 mg/kg, po by LC-MS/MS analysis; type: ADME, organism-based; design: dose 20 mg/kg, route oral; conditions: in vivo; summary of the method: as §2
[20] = Half life in MRP2-deficient Wistar rat at 20 mg/kg, po by LC-MS/MS analysis; type: ADME, organism-based; design: dose 20 mg/kg, route oral; conditions: in vivo; summary of the method: as §3
[21] = Tmax in MRP2 knockout Sprague-Dawley rat treated with sulfasalazine at 20 mg/kg, po by LC-MS/MS analysis; type: ADME, organism-based; design: dose 20 mg/kg, route oral; conditions: in vivo; summary of the method: as §2
[22] = AUC (infinity) in wild-type Wistar rat at 20 mg/kg, po by LC-MS/MS analysis; type: ADME, organism-based; design: dose 20 mg/kg, route oral, time infinity; conditions: plasma; summary of the method: as §4
Rattus norvegicus [23] = assay: Cmax in MRP2 knockout Sprague-Dawley rat treated with sulfasalazine at 20 mg/kg, po by LC-MS/MS analysis; type: ADME, organism-based; design: dose 20 mg/kg, route oral; conditions: in vivo; summary of the method: as §1
[24] = Tmax in wild-type Wistar rat at 20 mg/kg, po by LC-MS/MS analysis; type: ADME, organism-based; design: dose 20 mg/kg, route oral; conditions: in vivo; summary of the method: as §3
Rattus norvegicus [25] = assay: AUC (infinity) in MDR1A knockout Sprague-Dawley rat treated with sulfasalazine at 20 mg/kg, po by LC-MS/MS analysis; type: ADME, organism-based, Plasma; design: time infinity, dose 20 mg/kg, route oral; conditions: in vivo; summary of the method: as §1
Rattus norvegicus [26] = assay: Drug metabolism in BCRP knockout Sprague-Dawley rat assessed as metabolite to parent ratio treated with sulfasalazine at 20 mg/kg, po; type: ADME, organism-based; design: dose 20 mg/kg, route oral; conditions: in vivo; summary of the method: as §1
[27] = Cmax in MRP2-deficient Wistar rat at 20 mg/kg, po by LC-MS/MS analysis; type: ADME, organism-based; design: dose 20 mg/kg, route oral; conditions: in vivo; summary of the method: as §4
Rattus norvegicus [28] = assay: AUC (infinity) in wild-type Sprague-Dawley rat treated with sulfasalazine at 20 mg/kg, po by LC-MS/MS analysis; type: ADME, organism-based, Plasma; design: time infinity, dose 20 mg/kg, route oral; conditions: in vivo; summary of the method: as §1
Rattus norvegicus [29] = assay: Drug metabolism in MRP2-deficient Wistar rat assessed as metabolite to parent ratio treated with sulfasalazine at 20 mg/kg, po; type: ADME, organism-based; design: dose 20 mg/kg, route oral; conditions: in vivo; summary of the method: as §4
[30] = Half life in wild-type Wistar rat at 20 mg/kg, po by LC-MS/MS analysis; type: ADME, organism-based; design: dose 20 mg/kg, route oral; conditions: in vivo; summary of the method: as §3

Nc1ccc(S(=O)(=O)Nc2ccccn2)cc1 [SULFAPYRIDINE]
Ratio (Rattus norvegicus [1]): 50
Cmax (Rattus norvegicus [2]): 4764 ng.Eq/ml
half-life [3]: 1.6 h
half-life [4]: 2.3 h
Tmax [5]: 4 h
Ratio (Rattus norvegicus [6]): 22
Cmax (Rattus norvegicus [7]): 2843 ng.Eq/ml
Tmax [8]: 4 h
AUC(0-inf) [9]: 15400 ng·h/mL
AUC (Rattus norvegicus [10]): 14576 ng.Eq.hr/ml
Cmax [11]: 4320 ng/mL
Ratio (Rattus norvegicus [12]): 16
Cmax (Rattus norvegicus [13]): 2525 ng.Eq/ml
Ratio (Rattus norvegicus [14]): 24
Tmax [15]: 7 h
AUC (Rattus norvegicus [16]): 12675 ng.Eq.hr/ml
half-life [17]: 1.3 h
Tmax [18]: 5 h
half-life [19]: 1.7 h
half-life [20]: 1.7 h
Tmax [21]: 4.4 h
AUC(0-inf) [22]: 29400 ng·h/mL
Cmax (Rattus norvegicus [23]): 2499 ng.Eq/ml
Tmax [24]: 4 h
AUC (Rattus norvegicus [25]): 14985 ng.Eq.hr/ml
Ratio (Rattus norvegicus [26]): 4.6
Cmax [27]: 3240 ng/mL
AUC (Rattus norvegicus [28]): 21992 ng.Eq.hr/ml
Ratio (Rattus norvegicus [29]): 34
half-life [30]: 2.3 h
